This note sets out measurements from ChEMBL document CHEMBL1142348, “beta-N-Biaryl ether sulfonamide hydroxamates as potent gelatinase inhibitors: part 1. Design, synthesis, and lead identification” (Bioorg Med Chem Lett, 2008).

Structures are written as SMILES. ≈ marks a conversion by molar mass, not a printed value. Bounds are passed on as bounds.

The nature of data set [1]: Selectivity ratio, IC50 for full length MMP2 to IC50 for catalytic domain MMP9. The method in brief: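 Full-length MMP-2 and MMP-9 catalytic domain, each titrated for linear velocity, in 50 mM Hepes pH 7.4, 10 mM CaCl2, 0.05% Brij-35. Preincubated 1 h at room temperature with compound dilutions (final DMSO 0.04%). Eu/QSY7-quenched peptide substrate added for 15 min at room temperature; cleavage read as Eu fluorescence. Triplicate 16-point curves, nonlinear regression; ratio is MMP-2 IC50/MMP-9 IC50.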

A further data set addresses T1, Interstitial collagenase (Homo sapiens, UniProt P03956).
T1 sequence (P03956 whole entry): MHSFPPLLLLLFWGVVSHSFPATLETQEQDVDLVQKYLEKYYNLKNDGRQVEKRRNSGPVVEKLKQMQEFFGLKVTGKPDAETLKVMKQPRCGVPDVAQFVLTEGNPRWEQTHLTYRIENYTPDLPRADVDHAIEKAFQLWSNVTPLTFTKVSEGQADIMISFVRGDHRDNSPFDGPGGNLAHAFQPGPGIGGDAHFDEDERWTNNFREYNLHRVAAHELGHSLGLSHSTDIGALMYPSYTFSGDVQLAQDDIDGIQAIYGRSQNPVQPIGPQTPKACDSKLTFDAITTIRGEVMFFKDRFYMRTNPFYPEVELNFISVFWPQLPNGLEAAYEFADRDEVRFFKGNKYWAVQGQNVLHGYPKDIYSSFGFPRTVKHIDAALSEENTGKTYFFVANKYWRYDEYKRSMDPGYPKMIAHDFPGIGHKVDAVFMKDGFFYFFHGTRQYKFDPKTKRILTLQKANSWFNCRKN
Description: Inhibition of catalytic domain MMP1.

The target in data set [2] is T2, 72 kDa type IV collagenase (Homo sapiens, UniProt P08253). Description: Inhibition of full length MMP2.
Target sequence in this assay (P08253 whole entry, the tested form may be a part): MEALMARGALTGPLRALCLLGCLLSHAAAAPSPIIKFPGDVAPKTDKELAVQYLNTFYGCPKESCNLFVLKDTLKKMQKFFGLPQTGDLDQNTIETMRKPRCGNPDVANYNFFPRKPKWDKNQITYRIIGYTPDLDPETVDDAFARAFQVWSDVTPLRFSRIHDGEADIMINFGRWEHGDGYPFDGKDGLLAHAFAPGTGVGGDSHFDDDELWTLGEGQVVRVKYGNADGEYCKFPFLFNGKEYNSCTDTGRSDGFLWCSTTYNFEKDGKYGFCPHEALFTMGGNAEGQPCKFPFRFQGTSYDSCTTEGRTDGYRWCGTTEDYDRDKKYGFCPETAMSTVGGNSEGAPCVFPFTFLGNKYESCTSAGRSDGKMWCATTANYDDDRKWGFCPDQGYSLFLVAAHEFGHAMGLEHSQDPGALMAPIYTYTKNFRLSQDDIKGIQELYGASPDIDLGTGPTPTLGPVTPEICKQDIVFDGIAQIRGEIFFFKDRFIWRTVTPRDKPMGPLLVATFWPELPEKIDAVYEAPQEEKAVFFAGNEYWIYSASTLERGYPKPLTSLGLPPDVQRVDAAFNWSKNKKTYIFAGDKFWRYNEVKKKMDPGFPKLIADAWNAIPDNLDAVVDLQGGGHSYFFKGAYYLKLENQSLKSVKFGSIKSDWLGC
The target in data set [3] is T3, Matrix metalloproteinase-9 (Homo sapiens, UniProt P14780). Description: Inhibition of catalytic domain MMP9. The method in brief: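 Peptide-cleavage FRET assay using MMP-1 and -9 catalytic domains or full-length MMP-2, each titrated to give linear velocity. Enzyme was preincubated with inhibitor for 1 h at room temperature in 50 mM Hepes pH 7.4, 10 mM CaCl2, 0.05% Brij-35, final DMSO 0.04%. Eu/QSY7-labelled peptide substrate was then added for 15 min at room temperature, and liberated Eu fluorescence was read.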

The nature of data set [4]: Cmax in rat at 0.5 mg/kg, iv. Type of data set: ADME, organism-based. Also noted: dose 0.5 mg/kg, route intravenous. As to conditions: in vivo. The method in brief:
(§1)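 Rats, n=4 per group, single intravenous dose of 0.5 mg/kg. Plasma Cmax was taken at t = 5 min. Apparent elimination half-life, AUC, steady-state volume of distribution and clearance were derived from the plasma profile. Values are means of the 4 animals.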

A short description of data set [5]: Half life in rat at 0.5 mg/kg, iv. Type of data set: ADME, organism-based. More on the design: dose 0.5 mg/kg, route intravenous. As to conditions: in vivo. The procedure, abridged:
as §1

Data set [6] in a line: AUC in rat at 0.5 mg/kg, iv. Type of data set: ADME, organism-based. More on the design: dose 0.5 mg/kg, route intravenous. As to conditions: plasma. The procedure, abridged:
as §1

Data set [7] can be described thus: Volume of distribution in rat at steady state at 0.5 mg/kg, iv. As to conditions: in vivo, read-out: Vdss. Type of data set: ADME, organism-based. Also noted: dose 0.5 mg/kg, route intravenous. The procedure, abridged: as §1
The nature of data set [8]: Clearance in rat at 0.5 mg/kg, iv. Type of data set: ADME, organism-based. Also noted: dose 0.5 mg/kg, route intravenous. As to conditions: in vivo. The procedure, abridged:
as §1

Data set [9] is described as follows: Stability in human liver microsomes. For orientation: Liver microsomes are a subcellular fraction often used to study metabolism.
Data set [10] is described as follows: Stability in rat liver microsomes.
Data set [11] is described as follows: Solubility in water at pH 7. The data set is classed as physicochemical.
Data set [12] can be described thus: Solubility in water at pH 2. Type of data set: physicochemical.
Data set [13] deals with T2, 72 kDa type IV collagenase. The data set is described as follows: Inhibition of full length MMP2 at 10 uM.
Target sequence in this assay (P08253 110-660 limits assumed): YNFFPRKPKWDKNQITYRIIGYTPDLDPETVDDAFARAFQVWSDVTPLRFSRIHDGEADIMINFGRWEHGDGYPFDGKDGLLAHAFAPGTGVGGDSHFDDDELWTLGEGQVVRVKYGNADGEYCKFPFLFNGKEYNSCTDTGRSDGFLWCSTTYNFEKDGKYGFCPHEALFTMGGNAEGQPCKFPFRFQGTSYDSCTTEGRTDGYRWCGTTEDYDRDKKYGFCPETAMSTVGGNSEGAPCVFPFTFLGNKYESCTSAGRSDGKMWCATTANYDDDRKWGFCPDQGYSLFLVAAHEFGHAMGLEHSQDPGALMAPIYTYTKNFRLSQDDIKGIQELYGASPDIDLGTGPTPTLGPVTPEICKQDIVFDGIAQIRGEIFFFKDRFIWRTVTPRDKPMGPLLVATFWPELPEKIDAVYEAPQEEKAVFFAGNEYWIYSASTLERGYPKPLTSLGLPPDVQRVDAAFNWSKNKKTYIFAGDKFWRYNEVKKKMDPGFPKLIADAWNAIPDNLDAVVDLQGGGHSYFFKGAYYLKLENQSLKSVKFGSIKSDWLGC
The target of data set [14] is T3, Matrix metalloproteinase-9. The data set is described as follows: Inhibition of MMP9 catalytic domain at 10 uM.

T3 sequence (P14780 whole entry, the tested form may be a part): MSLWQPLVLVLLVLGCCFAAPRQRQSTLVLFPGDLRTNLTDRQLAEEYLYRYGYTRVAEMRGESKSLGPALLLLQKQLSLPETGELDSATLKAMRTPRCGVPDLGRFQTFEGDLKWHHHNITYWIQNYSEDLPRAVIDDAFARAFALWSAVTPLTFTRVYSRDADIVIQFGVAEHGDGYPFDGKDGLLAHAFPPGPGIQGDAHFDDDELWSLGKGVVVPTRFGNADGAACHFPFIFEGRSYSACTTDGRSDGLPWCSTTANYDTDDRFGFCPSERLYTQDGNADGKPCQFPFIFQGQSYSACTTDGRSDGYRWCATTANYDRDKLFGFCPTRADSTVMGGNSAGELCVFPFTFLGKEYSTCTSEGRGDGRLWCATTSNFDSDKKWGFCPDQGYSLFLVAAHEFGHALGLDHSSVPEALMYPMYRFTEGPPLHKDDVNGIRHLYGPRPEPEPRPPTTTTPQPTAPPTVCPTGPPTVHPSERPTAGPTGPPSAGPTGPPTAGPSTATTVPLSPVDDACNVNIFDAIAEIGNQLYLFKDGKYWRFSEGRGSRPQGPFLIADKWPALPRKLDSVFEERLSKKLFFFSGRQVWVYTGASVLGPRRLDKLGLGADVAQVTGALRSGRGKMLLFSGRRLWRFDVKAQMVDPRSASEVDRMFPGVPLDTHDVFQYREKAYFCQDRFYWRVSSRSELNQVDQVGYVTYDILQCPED

Take `CS(=O)(=O)N(C[C@H](O)C(=O)NO)c1ccc(Oc2ccc(C(F)(F)F)cc2)cc1`: the Ratio IC50 in data set [1] turned out to be 9.9.

As for `Cc1ccc(Oc2ccc(N(CC(C)(O)C(=O)NO)S(C)(=O)=O)cc2)cc1` (racemic), the IC50 (commonly the concentration needed to halve the response being measured) at Interstitial collagenase was above 10000 nM; in [2], 20 nM; in [3], 5.5 nM. Further, the Cmax (usually the highest concentration seen after dosing) in data set [4] was determined as 1500 nM. For the same compound, the half-life (as a rule, the time in which the quantity being followed falls by half) in data set [5] was 43.2 min; in [9], 103 min; in data set [10], 10 min. The AUC (usually the area under the concentration-time curve, a measure of exposure) in data set [6] came out at 220 ng·h/mL. Further, the Vd in [7] was determined as 1.5 L/kg. For the same compound, the clearance (usually a measure of how efficiently the substance is removed, as volume per time) in [8] was 41.5 mL/min/kg. The results for the solubility in data set [11] and in data set [12] were 28 µg/mL (≈ 71 µM) and below 5 µg/mL, respectively.

For `CS(=O)(=O)N(CC(=O)NO)c1ccc(Oc2ccccc2)cc1`, the IC50 against Interstitial collagenase was above 10000 nM; in data set [2], 147 nM; in [3], 383 nM.

As to `Cc1ccc(Oc2ccc(N(C[C@H](O)C(=O)O)S(C)(=O)=O)cc2)cc1`, the inhibition in data set [13] and in data set [14] was below 10% throughout.

In [4], `Cc1ccc(Oc2ccc(N(C[C@H](O)C(=O)NO)S(C)(=O)=O)cc2)cc1` returned a Cmax of 1300 nM. This compound showed a half-life in data set [5] of 25.8 min. The same compound gave an AUC in data set [6] of 180 ng·h/mL. In addition, the Vd in data set [7] worked out at 1.4 L/kg. In data set [8], this compound showed a clearance of 47.5 mL/min/kg. For the same compound, the solubility (in general, the dissolved amount per volume that the medium holds) was 28 µg/mL (≈ 73.6 µM) in [11] and below 5 µg/mL in data set [12].

With `CS(=O)(=O)N(C[C@H](O)C(=O)NO)c1ccc(Oc2ccccc2)cc1`, the IC50 in [2] came to 247 nM; in [3], 39 nM. The Ratio IC50 in [1] was found to be 6.3.

For the compound `CO[C@@H](CN(c1ccc(Oc2ccc(C)cc2)cc1)S(C)(=O)=O)C(=O)NO`, the figures for the IC50 in data set [2] and in data set [3] were 36 nM and 3.8 nM, respectively.

With `CS(=O)(=O)N(C[C@H](O)C(=O)NO)c1ccc(S(=O)(=O)c2ccccc2)cc1`, the IC50 in [2] and in data set [3] was above 10000 nM in each case.

For `CS(=O)(=O)N(C[C@H](O)C(=O)NO)c1ccc(OCc2ccc(Cl)cc2)cc1`, the IC50 on Interstitial collagenase is above 10000 nM; in data set [2], 893 nM; in data set [3] it was 984 nM. Besides, in data set [1], the Ratio IC50 was found to be 0.9.

Consider `CS(=O)(=O)N(C[C@H](O)C(=O)NO)c1ccc(Oc2ccc(Cl)cc2)cc1`, for which the Ratio IC50 in data set [1] was 7.4.

For `CCS(=O)(=O)N(C[C@H](O)C(=O)NO)c1ccc(Oc2ccc(C)cc2)cc1`, the IC50 in [2] stood at 142 nM; in data set [3], 28 nM. For the same compound, the Ratio IC50 in data set [1] was determined as 5.1.

Turning to `Cc1ccc(Oc2ccc(N(C[C@@H](O)C(=O)NO)S(C)(=O)=O)cc2)cc1`, the IC50 is 67 nM in data set [2] and 12 nM in data set [3].

On to `CCCS(=O)(=O)N(C[C@H](O)C(=O)NO)c1ccc(Oc2ccc(C)cc2)cc1`, for which the Ratio IC50 in data set [1] stood at 4.1.

With `Cc1ccc(Oc2ccc(N(CC(=O)NO)S(C)(=O)=O)cc2)cc1`, the IC50 in [2] turned out to be 73 nM; in data set [3], 31 nM.

Consider `Cc1ccc(Oc2ccc(N(C[C@H](O)C(=O)NO)S(=O)(=O)Cc3ccccc3)cc2)cc1`, for which, in [1], the Ratio IC50 was found to be 6.3.

On to `CS(=O)(=O)N(C[C@H](O)C(=O)NO)c1ccc(OCc2ccc(F)cc2)cc1`, for which the figures for the IC50 (against Interstitial collagenase; in data set [2]; in data set [3]) were above 10000 nM, 2320 nM and 4820 nM, respectively. For the same compound, in [1], the Ratio IC50 came to 0.5.

As to `CC(C)C(=O)N(C[C@H](O)C(=O)NO)c1ccc(Oc2ccc(Cl)cc2)cc1`, the IC50 in data set [2] stood at 286 nM; in [3], 242 nM.

As to `Cc1ccc(C#Cc2ccc(N(C[C@H](O)C(=O)NO)S(C)(=O)=O)cc2)cc1`, the IC50 was 47 nM in [2] and 44 nM in data set [3]. In data set [1], the Ratio IC50 turned out to be 1.1.

On to `Cc1ccc(Oc2ccc(N(C[C@H](O)C(=O)NO)S(=O)(=O)Cc3cccnc3)cc2)cc1`, for which the Ratio IC50 in data set [1] came out at 5.8.

Turning to `CO[C@H](CN(c1ccc(Oc2ccc(C)cc2)cc1)S(C)(=O)=O)C(=O)NO`, half-maximal inhibition in data set [3] (IC50) was put at 13 nM.

Turning to `Cc1ccc(Sc2ccc(N(C[C@H](O)C(=O)NO)S(C)(=O)=O)cc2)cc1`, the IC50 in [2] came out at 297 nM; in data set [3], 54 nM. Also, in data set [1], the Ratio IC50 came out at 5.5.

Consider `Cc1ccc(Oc2ccc(N(CCC(=O)NO)S(C)(=O)=O)cc2)cc1`, for which the IC50 was above 10000 nM against Interstitial collagenase, 61 nM in [2] and 6.6 nM in data set [3].

In the case of `CS(=O)(=O)N(C[C@H](O)C(=O)NO)c1ccc(Sc2ccc(F)cc2)cc1`, the IC50 in data set [2] worked out at 283 nM; in [3] it was 104 nM. For the same compound, in data set [1], the Ratio IC50 came to 2.7.

Regarding `CC(=O)N(C[C@H](O)C(=O)NO)c1ccc(Oc2ccc(Cl)cc2)cc1`, the results for the IC50 in data set [2] and in data set [3] were 1260 nM and 933 nM, respectively.

As for `COc1ccc(C#Cc2ccc(N(C[C@H](O)C(=O)NO)S(C)(=O)=O)cc2)cc1`, the IC50 is above 10000 nM against Interstitial collagenase and 32 nM in data set [2]. In addition, the Ratio IC50 in data set [1] is 0.4.

As for `CS(=O)(=O)N(C[C@H](O)C(=O)NO)c1ccc(C#Cc2ccc(Cl)cc2)cc1`, in data set [1], the Ratio IC50 was 1.2.

Consider `CS(=O)(=O)N(C[C@H](O)C(=O)NO)c1ccc(-c2ccccc2)cc1`, for which the inhibition – broadly, the relative decrease from the control value, in per cent – in data set [13] stood at 87%; in [14] it was 79%.

Consider `Cc1ccc(Oc2ccc(N(C[C@H](O)C(=O)NO)S(=O)(=O)Cc3ccncc3)cc2)cc1`, for which the Ratio IC50 in data set [1] came to 6.4.

As to `CS(=O)(=O)N(C[C@H](O)C(=O)NO)c1ccc(OCc2ccc(C(F)(F)F)cc2)cc1`, the IC50 is above 10000 nM against Interstitial collagenase, 2920 nM in data set [2] and 1490 nM in [3]. Also, in data set [1], the Ratio IC50 turned out to be 1.9.
